Laboratory results: the RNAGym collection of RNA variant scans (doi:10.1101/gad.245936.114)
Variants at the floor of the assay were thinned out.

B1: tRNA (parent)
chain: CUCUCGGUAGCCAAGUUGGUUUAAGGCGCAAGACUUUAAUUUAUCACUACGAAAUCUUGAGAUCGGGCGUUCGACUCGCCCCCGGGAGAUUUUUUCCUCGAGCAA

Variants of: B1
Assay: nonsense suppression (GFP-seq) (ratio to wild type); higher = more function; SUP4oc tRNA, yeast GFP reporter sort-seq
Procedure, shortened: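 Yeast were grown in raffinose/galactose medium with 80 mg/L adenine, each strain bearing a genome-integrated ochre-suppressor tRNA variant from a ~3% random-mutation library, a galactose-driven GFP ochre reporter, and RFP. After sorting into GFP/RFP bins, every bin was sequenced on an Illumina platform at phred ≥30. The GFPSEQ value, a measure of nonsense suppression, is the weighted bin median GFP/RFP relative to the unmutated parent tRNA, using each variant's estimated cell share per bin as the weight. Only variants with ≥100 reads and ≥30 cells were included.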
For U21G A24C, the nonsense suppression was 0.493.
With U21G A24U the nonsense suppression was 0.0683.
U21A U63G G86A gave a nonsense suppression of at most 0.026.
In the case of U22A A23C, the nonsense suppression is reported as 0.153.
Work on A23U A60G yielded a nonsense suppression of 0.0537.
Variant A24C C29U has a nonsense suppression of 0.751.
Variant A23G C56G G65A U71G has a nonsense suppression of at most 0.026.
Work on A23U G86A yielded a nonsense suppression of at most 0.026.
Work on U21G C79A yielded a nonsense suppression of at most 0.026.
Work on A24C U76C yielded a nonsense suppression of 0.88.
Variant U21G U22C C82U has a nonsense suppression of 0.199.
In the case of U22C G26A U57G, the nonsense suppression is reported as at most 0.026.
U21G G61C gave a nonsense suppression of 0.105.
In the case of U21G G61U, the nonsense suppression is reported as 0.554.
U21G G61A gave a nonsense suppression of 0.237.
A24U A30C C83A gave a nonsense suppression of at most 0.026.
With U22A C75A A89C the nonsense suppression was at most 0.026.
For U21C G32U U58C, the nonsense suppression was at most 0.026.
Work on U22G G85U yielded a nonsense suppression of 0.796.
For A24U A33G, the nonsense suppression was 0.117.
Variant A24C G26A A30U C80G C81G has a nonsense suppression of at most 0.026.
For A24C G28A, the nonsense suppression was 0.952.
A24C G28C gave a nonsense suppression of 0.201.
Work on U21C U35A C64G G66C C72G yielded a nonsense suppression of at most 0.026.
For U22C C34G G88A, the nonsense suppression was at most 0.026.
In the case of U22A G86U, the nonsense suppression is reported as 0.033.
For A23G A31G, the nonsense suppression was 0.0446.
Variant A24C U57A has a nonsense suppression of 0.0454.
For U21G G85A, the nonsense suppression was 1.08.
In the case of A23U G65A, the nonsense suppression is reported as at most 0.026.
For A24G A31G, the nonsense suppression was 0.0322.
With U21G A87G the nonsense suppression was 0.172.
U21G A60C gave a nonsense suppression of 0.0285.
With U21G A60U the nonsense suppression was 0.96.
In the case of U21G A60G, the nonsense suppression is reported as 0.0299.
For U22C A30C G32U C82G, the nonsense suppression was at most 0.026.
A23G G84U G86U gave a nonsense suppression of at most 0.026.
Work on U22C A30U C83A yielded a nonsense suppression of at most 0.026.
For A23U G67A, the nonsense suppression was at most 0.026.
For A24U C29U, the nonsense suppression was 0.233.
A24C C72U G84A showed a nonsense suppression of at most 0.026.
In the case of U21G A33G C34U G65C, the nonsense suppression is reported as at most 0.026.
A23G U70C gave a nonsense suppression of at most 0.026.
Work on A24G A87G yielded a nonsense suppression of 0.0583.
With A24C C68U the nonsense suppression was 0.765.
U22A U76C showed a nonsense suppression of 0.967.
U22A U76A gave a nonsense suppression of 0.0747.
For U21C G28U A31U A33G G78U C79A, the nonsense suppression was at most 0.026.
Variant U22C C29U G61A has a nonsense suppression of 0.386.
For A24C G26U, the nonsense suppression was 0.038.
In the case of A23G A54U, the nonsense suppression is reported as 0.0263.
For U21G G61A C64A C81A, the nonsense suppression was at most 0.026.
In the case of U21C C82U, the nonsense suppression is reported as 1.15.
U22G A54U G88U showed a nonsense suppression of at most 0.026.
With A24C G25U the nonsense suppression was at most 0.026.
U21C A54C U63G C82U gave a nonsense suppression of at most 0.026.
Work on U21C C56U yielded a nonsense suppression of 0.174.
For A23G A33C G66A, the nonsense suppression was at most 0.026.
In the case of U21G U76C, the nonsense suppression is reported as 0.861.
Variant A24G C79U has a nonsense suppression of 0.0352.
Variant A24C A54G has a nonsense suppression of 0.0609.
For A24C A54C, the nonsense suppression was 0.198.
In the case of A23C U76G, the nonsense suppression is reported as at most 0.026.
U22C U76C showed a nonsense suppression of 1.02.
Work on A24C U58G G86U yielded a nonsense suppression of at most 0.026.
A23G G69C gave a nonsense suppression of at most 0.026.
Work on A24C C79U yielded a nonsense suppression of 0.209.
Variant A24C G65A has a nonsense suppression of 0.0366.
For A24C G65U, the nonsense suppression was 0.0266.
In the case of U21G G69U, the nonsense suppression is reported as at most 0.026.
Work on U21C G69C yielded a nonsense suppression of at most 0.026.
For A23U G25U G69C, the nonsense suppression was at most 0.026.
U21C G26U G67A C80G gave a nonsense suppression of at most 0.026.
With U21A G66U C80G the nonsense suppression was 0.219.
Work on A24C G84A yielded a nonsense suppression of 0.478.
In the case of A23C A24C A31C, the nonsense suppression is reported as at most 0.026.
For U21C U22A, the nonsense suppression was 1.14.
A24G C75A gave a nonsense suppression of 0.24.
In the case of A24G C75U, the nonsense suppression is reported as 0.185.
In the case of U22G C75A, the nonsense suppression is reported as 0.927.
In the case of U22G C75U, the nonsense suppression is reported as 0.981.
For A24U A31G, the nonsense suppression was 0.229.
A24C A89C gave a nonsense suppression of 0.0925.
With A24G U55C the nonsense suppression was 0.0553.
For A24C A60U U63A, the nonsense suppression was 0.112.
A24G C68A C82G G84U showed a nonsense suppression of at most 0.026.
Variant A23G A24C C34U C72A A89U has a nonsense suppression of at most 0.026.
U21C G67A showed a nonsense suppression of 0.0282.
Work on A24G C29U yielded a nonsense suppression of 0.0384.
For U21C C56G U70C C75G, the nonsense suppression was at most 0.026.
Work on A24C U70A yielded a nonsense suppression of at most 0.026.
Variant A23C G25A has a nonsense suppression of at most 0.026.
For A24U A62C, the nonsense suppression was at most 0.026.
Variant A24U A62G has a nonsense suppression of 0.0414.
Work on A24U A62U yielded a nonsense suppression of 0.0332.
In the case of U21C A30G, the nonsense suppression is reported as 0.967.
For U21G C83U, the nonsense suppression was 0.0839.
With U22G G73A the nonsense suppression was 0.854.
A24C C83U gave a nonsense suppression of 0.383.
A24C U71C gave a nonsense suppression of 0.0704.
A24C A30U gave a nonsense suppression of 0.11.
U21G A30G gave a nonsense suppression of 0.227.
Work on U21G A30U yielded a nonsense suppression of at most 0.026.
A24G G85A showed a nonsense suppression of 0.189.
For A24G A30U U70G C72A, the nonsense suppression was at most 0.026.
Variant U22C G59C has a nonsense suppression of at most 0.026.
Variant U22A C75U has a nonsense suppression of 1.15.
With U22G U63C the nonsense suppression was 0.868.
In the case of U22G U63A, the nonsense suppression is reported as 0.939.
Work on U21G G66C yielded a nonsense suppression of at most 0.026.
U21A G78C showed a nonsense suppression of 0.0372.
U22C G73A showed a nonsense suppression of 0.848.
Work on A24C C81U yielded a nonsense suppression of 0.2.
U22A A87G showed a nonsense suppression of 0.501.
A23C C34U G78U gave a nonsense suppression of at most 0.026.
For U22G A30G, the nonsense suppression was 0.781.
U22G A30U gave a nonsense suppression of 0.184.
Variant U22C A24U C29U A30G has a nonsense suppression of 0.0731.
In the case of U21A U55C C79U, the nonsense suppression is reported as at most 0.026.
For U22G G28U A62U G73U, the nonsense suppression was at most 0.026.
For U21C C29U G61U, the nonsense suppression was 0.518.
Work on U21G G28A A31G yielded a nonsense suppression of 0.266.
Work on A23G C68U yielded a nonsense suppression of 0.182.
A24C U55C gave a nonsense suppression of 0.365.
U21C G61A A62C showed a nonsense suppression of 0.0269.
For U21G U57G, the nonsense suppression was at most 0.026.
Variant A24G U70G has a nonsense suppression of at most 0.026.
Variant U22G C34A G85A has a nonsense suppression of at most 0.026.
For A23U C75A, the nonsense suppression was at most 0.026.
A24C U58C showed a nonsense suppression of 0.034.
In the case of A23U G32C U57C C81A, the nonsense suppression is reported as at most 0.026.
Work on A24U A60G G65U G88C A89G yielded a nonsense suppression of at most 0.026.
U22A G73A showed a nonsense suppression of 0.325.
For A24C U71A G78C C80A A87U, the nonsense suppression was at most 0.026.
A24C U71A G78C C80A A87G gave a nonsense suppression of at most 0.026.
With U22G A54G G73A the nonsense suppression was at most 0.026.
Work on U22C A31G A74C yielded a nonsense suppression of at most 0.026.
Work on U21C A60U C68U yielded a nonsense suppression of 1.05.
With A24G A54U the nonsense suppression was 0.0262.
For U22A A33U A89C, the nonsense suppression was at most 0.026.
U22G G25U G66A A89G gave a nonsense suppression of at most 0.026.
In the case of U22C A33G G59A, the nonsense suppression is reported as at most 0.026.
Variant U21A U22A G28C U55A G69A has a nonsense suppression of at most 0.026.
With A24U C29A C79U the nonsense suppression was at most 0.026.
Variant U22C A33U has a nonsense suppression of 0.202.
A24C G32U showed a nonsense suppression of 0.043.
In the case of A24U A30G, the nonsense suppression is reported as 0.148.
Variant A24U A30U has a nonsense suppression of 0.0403.
U22C G78C gave a nonsense suppression of 0.195.
For U22A A24C C68U, the nonsense suppression was 0.215.
For A24C C72U, the nonsense suppression was 0.0288.
Variant A24C C72G has a nonsense suppression of 0.0618.
A24C C34G C56U gave a nonsense suppression of at most 0.026.
With A23G U55C the nonsense suppression was 0.0273.
A23G U55G gave a nonsense suppression of at most 0.026.
With A23C A30G C81A A87G the nonsense suppression was at most 0.026.
A23G C29U showed a nonsense suppression of 0.142.
With U22A G28A the nonsense suppression was 1.14.
U22A A30U gave a nonsense suppression of 0.177.
With U22A A30G the nonsense suppression was 0.677.
A24G gave a nonsense suppression of 0.188.
Work on A24C yielded a nonsense suppression of 1.13.
For A24U, the nonsense suppression was 0.487.
Variant A23U U55C A60C G69U G85C has a nonsense suppression of at most 0.026.
In the case of U22G A87G, the nonsense suppression is reported as 0.886.
U22C U70C G73A showed a nonsense suppression of at most 0.026.
For U21G A31G, the nonsense suppression was 0.77.
